Experimental data published in ChEMBL document CHEMBL1240456, “Synthesis and antimicrobial activity of some new thiazole, thiophene and pyrazole derivatives containing benzothiazole moiety” (2010).
Values after ≈ are worked out from the molar mass of the structure shown.

Experiments:
Type in all cases: functional
Fusarium oxysporum [1] = assay: Antimicrobial activity against Fusarium oxysporum after 48 hrs by agar diffusion assay
Fusarium oxysporum [2] = assay: Antimicrobial activity against Fusarium oxysporum after 48 hrs by microdilution assay
Outline: (§1)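 Broth microdilution in Sabouraud liquid medium, run only for compounds giving zones >12 mm. Stock at 1000 µg/mL in DMF, then twofold dilutions of 500 down to 3.125 µg/mL. Wells inoculated with 10^6 CFU/mL.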

Pseudomonas fluorescens [3] = assay: Antimicrobial activity against Pseudomonas fluorescens S 97 after 24 hrs by microdilution assay; conditions: S 97, 24 h
Outline: (§2)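 Broth microdilution in Müller-Hinton broth, run only for compounds giving zones >12 mm. Stock at 1000 µg/mL in DMF, then twofold dilutions of 500 down to 3.125 µg/mL. Wells inoculated with 10^6 CFU/mL.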

Pseudomonas [4] = assay: Antimicrobial activity against Pseudomonas phaseolicola GSPB 2828 after 24 hrs by microdilution assay; conditions: GSPB 2828, 24 h; outline: as §2
Streptococcus pyogenes [5] = assay: Antimicrobial activity against Streptococcus pyogenes ATCC 19615 after 24 hrs by agar diffusion assay
Outline: (§3)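 Filter-paper disks (5 mm) loaded with test solution at 1 mg/mL in DMF, placed on agar seeded with the bacterium, in triplicate. DMF alone served as control. Plates incubated at 37 °C for 24 h. Read-out is the mean diameter of the inhibition zone in mm.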

Staphylococcus aureus [6] = assay: Antimicrobial activity against Staphylococcus aureus ATCC 25923 after 24 hrs by microdilution assay; conditions: ATCC 25923, 24 h; outline: as §2
Pseudomonas [7] = assay: Antimicrobial activity against Pseudomonas phaseolicola GSPB 2828 after 24 hrs by agar diffusion assay; outline: as §3
Aspergillus fumigatus [8] = assay: Antimicrobial activity against Aspergillus fumigatus after 48 hrs by microdilution assay; outline: as §1
Aspergillus fumigatus [9] = assay: Antimicrobial activity against Aspergillus fumigatus after 48 hrs by agar diffusion assay
Streptococcus pyogenes [10] = assay: Antimicrobial activity against Streptococcus pyogenes ATCC 19615 after 24 hrs by microdilution assay; conditions: ATCC 19615, 24 h; outline: as §2
Staphylococcus aureus [11] = assay: Antimicrobial activity against Staphylococcus aureus ATCC 25923 after 24 hrs by agar diffusion assay; outline: as §3
Pseudomonas fluorescens [12] = assay: Antimicrobial activity against Pseudomonas fluorescens S 97 after 24 hrs by agar diffusion assay; outline: as §3

MIC (Fusarium oxysporum [2]) [µg/mL] | MIC (Pseudomonas fluorescens [3]) [µg/mL] | MIC (Pseudomonas [4]) [µg/mL] | MIC (Staphylococcus aureus [6]) [µg/mL] | MIC (Aspergillus fumigatus [8]) [µg/mL] | MIC (Streptococcus pyogenes [10]) [µg/mL] | SMILES | inhibition zone (IZ) (Fusarium oxysporum [1]) [mm] | inhibition zone (IZ) (Streptococcus pyogenes [5]) [mm] | inhibition zone (IZ) (Pseudomonas [7]) [mm] | inhibition zone (IZ) (Aspergillus fumigatus [9]) [mm] | inhibition zone (IZ) (Staphylococcus aureus [11]) [mm] | inhibition zone (IZ) (Pseudomonas fluorescens [12]) [mm]
100 (≈ 255 µM) | 100 (≈ 255 µM) | 100 (≈ 255 µM) | 100 (≈ 255 µM) | 50 (≈ 127 µM) | 100 (≈ 255 µM) | N#C/C(C(=O)Nc1nc2ccccc2s1)=C1\SCC(=O)N1c1ccccc1 | 14 | 14 | 15 | 19 | 15 | 17
50 (≈ 139 µM) | 100 (≈ 277 µM) | 6.25 (≈ 17.3 µM) | 100 (≈ 277 µM) | 100 (≈ 277 µM) | 100 (≈ 277 µM) | O=c1c2c(Nc3ccccc3)n[nH]c2ncn1-c1nc2ccccc2s1 | 19 | 15 | 38 | 15 | 15 | 15
12.5 (≈ 32.5 µM) | 100 (≈ 260 µM) | 50 (≈ 130 µM) | 12.5 (≈ 32.5 µM) | 100 (≈ 260 µM) | 100 (≈ 260 µM) | Nc1c(C(=O)Nc2nc3ccccc3s2)sc(=S)n1-c1ccccc1 | 31 | 14 | 20 | 16 | 32 | 16
100 (≈ 240 µM) | 50 (≈ 120 µM) | 25 (≈ 60 µM) | 25 (≈ 60 µM) | 100 (≈ 240 µM) | 6.25 (≈ 15 µM) | Cc1cc(O)n2nc(Nc3ccccc3)c(C(=O)Nc3nc4ccccc4s3)c2n1 | 15 | 37 | 26 | 14 | 25 | 19
25 (≈ 43.1 µM) | 50 (≈ 86.1 µM) | 100 (≈ 172 µM) | 3.12 (≈ 5.38 µM) | 100 (≈ 172 µM) | 6.25 (≈ 10.8 µM) | O=C(Nc1nc2ccccc2s1)c1c(Nc2ccccc2)n[nH]c1/N=C\c1cn(-c2ccccc2)nc1-c1ccccc1 | 26 | 37 | 15 | 14 | 44 | 19
100 (≈ 343 µM) | 6.25 (≈ 21.5 µM) | 100 (≈ 343 µM) | 25 (≈ 85.8 µM) | 50 (≈ 172 µM) | 25 (≈ 85.8 µM) | O=C1CSC(CC(=O)Nc2nc3ccccc3s2)=N1 | 16 | 25 | 14 | 20 | 26 | 37
100 (≈ 213 µM) | 50 (≈ 106 µM) | 50 (≈ 106 µM) | 6.25 (≈ 13.3 µM) | – | 6.25 (≈ 13.3 µM) | Nc1c(C(=O)c2ccccc2)sc(Nc2ccccc2)c1C(=O)Nc1nc2ccccc2s1 | 14 | 37 | 19 | – | 38 | 20
100 (≈ 221 µM) | 50 (≈ 110 µM) | 100 (≈ 221 µM) | 50 (≈ 110 µM) | 6.25 (≈ 13.8 µM) | 100 (≈ 221 µM) | N#C/C(C(=O)Nc1nc2ccccc2s1)=C1/SC=C(c2ccccc2)N1c1ccccc1 | 15 | 15 | 14 | 38 | 19 | 19
100 (≈ 228 µM) | – | 50 (≈ 114 µM) | 3.12 (≈ 7.13 µM) | 12.5 (≈ 28.5 µM) | 6.25 (≈ 14.3 µM) | CCOC(=O)c1sc(Nc2ccccc2)c(C(=O)Nc2nc3ccccc3s2)c1N | 14 | 38 | 19 | 31 | 43 | –
50 (≈ 105 µM) | 50 (≈ 105 µM) | 100 (≈ 209 µM) | 12.5 (≈ 26.2 µM) | – | 6.25 (≈ 13.1 µM) | Nc1[nH]nc(-c2cn(-c3ccccc3)nc2-c2ccccc2)c1C(=O)Nc1nc2ccccc2s1 | 19 | 38 | 14 | – | 32 | 20
25 (≈ 64 µM) | 12.5 (≈ 32 µM) | 100 (≈ 256 µM) | 100 (≈ 256 µM) | 50 (≈ 128 µM) | 100 (≈ 256 µM) | Cc1cc(C)c2c(n1)[nH]n1c(=N)c(C(=O)Nc3nc4ccccc4s3)nnc21 | 26 | 15 | 15 | 19 | 14 | 32
100 (≈ 304 µM) | 100 (≈ 304 µM) | 100 (≈ 304 µM) | 6.25 (≈ 19 µM) | 50 (≈ 152 µM) | 6.25 (≈ 19 µM) | Nc1sc2c(c1C(=O)Nc1nc3ccccc3s1)CCCC2 | 15 | 38 | 14 | 19 | 38 | 16
– | 6.25 (≈ 15.8 µM) | 6.25 (≈ 15.8 µM) | 6.25 (≈ 15.8 µM) | – | 6.25 (≈ 15.8 µM) | CC(=O)OCC1=C(C(=O)O)N2C(=O)[C@@H](NC(=O)Cc3cccs3)[C@H]2SC1 [CEPHALOTHIN] | – | 37 | 38 | – | 36 | 37
6.25 (≈ 13.3 µM) | 50 (≈ 107 µM) | 100 (≈ 213 µM) | 100 (≈ 213 µM) | 25 (≈ 53.4 µM) | 100 (≈ 213 µM) | O=C(Nc1nc2ccccc2s1)c1c(Nc2ccccc2)nn2c(-c3cccs3)ccnc12 | 37 | 15 | 15 | 26 | 14 | 18

SMILES | MIC (Fusarium oxysporum [2]) [µg/mL] | MIC (Pseudomonas fluorescens [3]) [µg/mL] | MIC (Pseudomonas [4]) [µg/mL] | MIC (Staphylococcus aureus [6]) [µg/mL] | MIC (Aspergillus fumigatus [8]) [µg/mL] | MIC (Streptococcus pyogenes [10]) [µg/mL] | inhibition zone (IZ) (Fusarium oxysporum [1]) [mm] | inhibition zone (IZ) (Streptococcus pyogenes [5]) [mm] | inhibition zone (IZ) (Pseudomonas [7]) [mm] | inhibition zone (IZ) (Aspergillus fumigatus [9]) [mm] | inhibition zone (IZ) (Staphylococcus aureus [11]) [mm] | inhibition zone (IZ) (Pseudomonas fluorescens [12]) [mm]
O=C(N[C@H](CO)[C@H](O)c1ccc([N+](=O)[O-])cc1)C(Cl)Cl [CHLORAMPHENICOL] | – | 6.25 (≈ 19.3 µM) | 6.25 (≈ 19.3 µM) | 3.12 (≈ 9.67 µM) | – | 3.12 (≈ 9.67 µM) | – | 44 | 37 | – | 42 | 38
C[C@@H]1C[C@@H]([C@H](O)CC2CC(=O)NC(=O)C2)C(=O)[C@@H](C)C1 [CYCLOHEXIMIDE] | 3.12 (≈ 11.1 µM) | – | – | – | 3.12 (≈ 11.1 µM) | – | 43 | – | – | 42 | – | –
